From ChEMBL document CHEMBL5724801, “EUbOPEN Chemogenomics Library - Multiplex” (2024)
“And” between values parts separate entries of the source, which are not always exact repeats. Identical values can stand only once.

Tested on: HEK-293T
Assay: Multiplex assay against HEK293T
Format: toxicity, cell-based
Conditions: human
In short: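 Cells were classed with CellPathfinder machine-learning gating, first as Hoechst high-intensity objects or normal cells, then (normal cells) as healthy, pyknosed or fragmented nuclei, and finally (pyknosed cells) as mitotic or apoptotic. Staining of live cells at seeding used Hoechst33342, BioTracker Green Microtubule Cytoskeleton Dye, MitoTracker Red and Annexin V Alexa Fluor 680, with imaging on a CQ1 microscope at 37°C and 5% CO2 after compound addition. Tubulin, mitochondrial-mass and membrane-permeability phenotypes are per cents of healthy-nucleus cells.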

[1] = 12 h, 1 µM, compound concentration 1 uM
[2] = 12 h, 10 µM, compound concentration 10 uM
[3] = 24 h, 1 µM, compound concentration 1 uM
[4] = 24 h, 10 µM, compound concentration 10 uM
[5] = 48 h, 1 µM, compound concentration 1 uM
[6] = 48 h, 10 µM, compound concentration 10 uM

## N[C@](CC1c2ccccc2Oc2ccccc21)(C(=O)O)[C@H]1C[C@@H]1C(=O)O
[1]
  Population Apoptotic (%): 38% and 54%
  Population Fragmented Nuclei (%): 6% and 7%
  Population Healthy Nuclei (%): 83% and 79%
  Population Hoechst High Intensity Objects (%): 7% and 5%
  Population Membrane Permeable-Phenotype (%): 0%
  Population Mitochondria Different-Phenotype (%): 43% and 58%
  Population Mitotic Cells (%): 61% and 45%
  Population Normal (%): 92% and 94%
  Population Pyknosed Nuclei (%): 10% and 12%
  Population Tubulin-Different-Phenotype (%): 27% and 25%
  Total Cell Count: 447 and 270
[2]
  Population Apoptotic (%): 32%
  Population Fragmented Nuclei (%): 9% and 4%
  Population Healthy Nuclei (%): 78% and 81%
  Population Hoechst High Intensity Objects (%): 8% and 7%
  Population Membrane Permeable-Phenotype (%): 0%
  Population Mitochondria Different-Phenotype (%): 40% and 66%
  Population Mitotic Cells (%): 67%
  Population Normal (%): 91% and 92%
  Population Pyknosed Nuclei (%): 12% and 13%
  Population Tubulin-Different-Phenotype (%): 23% and 31%
  Total Cell Count: 381 and 382
[3]
  Population Apoptotic (%): 21% and 38%
  Population Fragmented Nuclei (%): 8% and 9%
  Population Healthy Nuclei (%): 81% and 84%
  Population Hoechst High Intensity Objects (%): 3% and 5%
  Population Membrane Permeable-Phenotype (%): 1% and 0%
  Population Mitochondria Different-Phenotype (%): 24% and 30%
  Population Mitotic Cells (%): 78% and 61%
  Population Normal (%): 96% and 94%
  Population Pyknosed Nuclei (%): 10% and 6%
  Population Tubulin-Different-Phenotype (%): 15% and 16%
  Total Cell Count: 629 and 368
[4]
  Population Apoptotic (%): 29% and 40%
  Population Fragmented Nuclei (%): 10% and 6%
  Population Healthy Nuclei (%): 79% and 82%
  Population Hoechst High Intensity Objects (%): 5%
  Population Membrane Permeable-Phenotype (%): 0%
  Population Mitochondria Different-Phenotype (%): 30% and 41%
  Population Mitotic Cells (%): 70% and 59%
  Population Normal (%): 94%
  Population Pyknosed Nuclei (%): 10% and 11%
  Population Tubulin-Different-Phenotype (%): 17% and 16%
  Total Cell Count: 510 and 471
[5]
  Population Apoptotic (%): 12% and 17%
  Population Fragmented Nuclei (%): 11% and 12%
  Population Healthy Nuclei (%): 80% and 81%
  Population Hoechst High Intensity Objects (%): 2% and 1%
  Population Membrane Permeable-Phenotype (%): 2% and 0%
  Population Mitochondria Different-Phenotype (%): 15% and 17%
  Population Mitotic Cells (%): 87% and 82%
  Population Normal (%): 97% and 98%
  Population Pyknosed Nuclei (%): 7% and 6%
  Population Tubulin-Different-Phenotype (%): 13% and 10%
  Total Cell Count: 1040 and 654
[6]
  Population Apoptotic (%): 28% and 42%
  Population Fragmented Nuclei (%): 13%
  Population Healthy Nuclei (%): 78% and 80%
  Population Hoechst High Intensity Objects (%): 2% and 4%
  Population Membrane Permeable-Phenotype (%): 0%
  Population Mitochondria Different-Phenotype (%): 17% and 25%
  Population Mitotic Cells (%): 71% and 57%
  Population Normal (%): 97% and 95%
  Population Pyknosed Nuclei (%): 8% and 6%
  Population Tubulin-Different-Phenotype (%): 8% and 12%
  Total Cell Count: 789 and 687

## CSc1ccccc1N1CCN(CCCCCC(=O)NC2CCCc3ccccc32)CC1.Cl (configuration not stated)
[1]
  Population Apoptotic (%): 45%
  Population Fragmented Nuclei (%): 6%
  Population Healthy Nuclei (%): 74%
  Population Hoechst High Intensity Objects (%): 8% and 12%
  Population Membrane Permeable-Phenotype (%): 0%
  Population Mitochondria Different-Phenotype (%): 68% and 75%
  Population Mitotic Cells (%): 54%
  Population Normal (%): 91% and 87%
  Population Pyknosed Nuclei (%): 18% and 19%
  Population Tubulin-Different-Phenotype (%): 59% and 43%
  Total Cell Count: 391 and 322
[2]
  Population Apoptotic (%): 80% and 79%
  Population Fragmented Nuclei (%): 8% and 5%
  Population Healthy Nuclei (%): 68% and 74%
  Population Hoechst High Intensity Objects (%): 15% and 16%
  Population Membrane Permeable-Phenotype (%): 0%
  Population Mitochondria Different-Phenotype (%): 97%
  Population Mitotic Cells (%): 20%
  Population Normal (%): 84% and 83%
  Population Pyknosed Nuclei (%): 22% and 19%
  Population Tubulin-Different-Phenotype (%): 59% and 65%
  Total Cell Count: 316 and 304
[3]
  Population Apoptotic (%): 36% and 41%
  Population Fragmented Nuclei (%): 8%
  Population Healthy Nuclei (%): 79% and 75%
  Population Hoechst High Intensity Objects (%): 4% and 7%
  Population Membrane Permeable-Phenotype (%): 0%
  Population Mitochondria Different-Phenotype (%): 50% and 70%
  Population Mitotic Cells (%): 63% and 58%
  Population Normal (%): 95% and 92%
  Population Pyknosed Nuclei (%): 11% and 16%
  Population Tubulin-Different-Phenotype (%): 41% and 44%
  Total Cell Count: 508 and 356
[4]
  Population Apoptotic (%): 75% and 69%
  Population Fragmented Nuclei (%): 5% and 7%
  Population Healthy Nuclei (%): 70% and 73%
  Population Hoechst High Intensity Objects (%): 21% and 20%
  Population Membrane Permeable-Phenotype (%): 0%
  Population Mitochondria Different-Phenotype (%): 98% and 97%
  Population Mitotic Cells (%): 24% and 30%
  Population Normal (%): 78% and 79%
  Population Pyknosed Nuclei (%): 23% and 18%
  Population Tubulin-Different-Phenotype (%): 53% and 48%
  Total Cell Count: 303 and 315
[5]
  Population Apoptotic (%): 32% and 45%
  Population Fragmented Nuclei (%): 10%
  Population Healthy Nuclei (%): 78% and 76%
  Population Hoechst High Intensity Objects (%): 4% and 6%
  Population Membrane Permeable-Phenotype (%): 0%
  Population Mitochondria Different-Phenotype (%): 39% and 59%
  Population Mitotic Cells (%): 67% and 54%
  Population Normal (%): 95% and 93%
  Population Pyknosed Nuclei (%): 10% and 13%
  Population Tubulin-Different-Phenotype (%): 27% and 31%
  Total Cell Count: 747 and 471
[6]
  Population Apoptotic (%): 76% and 56%
  Population Fragmented Nuclei (%): 11% and 13%
  Population Healthy Nuclei (%): 73%
  Population Hoechst High Intensity Objects (%): 28% and 18%
  Population Membrane Permeable-Phenotype (%): 0%
  Population Mitochondria Different-Phenotype (%): 97% and 93%
  Population Mitotic Cells (%): 23% and 43%
  Population Normal (%): 71% and 81%
  Population Pyknosed Nuclei (%): 14% and 13%
  Population Tubulin-Different-Phenotype (%): 67% and 56%
  Total Cell Count: 365 and 385
